Laboratory results published in ChEMBL document CHEMBL1132497, “Synthesis and SAR of adatanserin: novel adamantyl aryl- and heteroarylpiperazines with dual serotonin 5-HT(1A) and 5-HT(2) activity as potential anxiolytic and antidepressant agents” (J Med Chem, 1999).

How the values were obtained:
[1] = target: T1, 5-hydroxytryptamine receptor 1A (Rattus norvegicus) (UniProt P19327); experiment: Inhibitory activity against 5-hydroxytryptamine 1A receptor of rat hippocampal tissue at 1 uM; format: tissue-based; settings: Hippocampus
T1 sequence (whole entry): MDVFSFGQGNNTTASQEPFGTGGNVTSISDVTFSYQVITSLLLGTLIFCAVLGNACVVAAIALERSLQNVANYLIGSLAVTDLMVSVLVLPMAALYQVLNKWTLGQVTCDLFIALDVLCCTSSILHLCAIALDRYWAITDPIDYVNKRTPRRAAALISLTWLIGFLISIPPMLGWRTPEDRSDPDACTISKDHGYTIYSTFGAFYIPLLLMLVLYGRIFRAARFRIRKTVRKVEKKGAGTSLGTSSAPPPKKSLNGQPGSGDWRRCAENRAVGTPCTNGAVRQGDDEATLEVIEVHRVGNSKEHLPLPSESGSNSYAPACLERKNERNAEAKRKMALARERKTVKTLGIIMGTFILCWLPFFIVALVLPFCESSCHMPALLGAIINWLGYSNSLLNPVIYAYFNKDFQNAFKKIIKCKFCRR

[2] = target: Serotonin 2 (5-HT2) receptor (Rattus norvegicus, UniProt P30994+P08909+P14842); experiment: Inhibitory activity against rat cortical 5-hydroxytryptamine 2 receptor; format: protein assay
How it was run: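 Cortical membranes from male Sprague–Dawley rats, incubated 15 min at 37 °C in 50 mM Tris pH 7.6 with 1.0 nM [3H]ketanserin and a range of drug concentrations. Nonspecific binding defined with 100 μM methysergide. Run by filtration and counting.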

[3] = target: D(2) dopamine receptor (Rattus norvegicus) (UniProt P61169); experiment: Inhibitory activity against Dopamine receptor D2 of rat limbic tissue at 1 uM; format: tissue-based; settings: Limbic system
Sequence of D(2) dopamine receptor (Rattus norvegicus) (P61169 whole entry): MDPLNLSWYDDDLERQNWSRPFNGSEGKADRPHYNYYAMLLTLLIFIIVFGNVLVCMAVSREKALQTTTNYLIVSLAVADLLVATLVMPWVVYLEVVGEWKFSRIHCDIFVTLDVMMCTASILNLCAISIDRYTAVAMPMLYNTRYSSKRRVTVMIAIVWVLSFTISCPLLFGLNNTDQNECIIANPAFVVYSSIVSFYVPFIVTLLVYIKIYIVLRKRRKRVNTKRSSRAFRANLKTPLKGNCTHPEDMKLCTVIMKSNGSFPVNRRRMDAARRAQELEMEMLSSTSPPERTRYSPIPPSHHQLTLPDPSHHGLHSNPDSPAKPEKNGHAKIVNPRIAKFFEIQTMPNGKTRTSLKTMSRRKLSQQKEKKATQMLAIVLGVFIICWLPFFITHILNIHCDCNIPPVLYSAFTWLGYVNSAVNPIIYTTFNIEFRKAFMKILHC

[4] = target: T2, 5-hydroxytryptamine receptor 1A (Rattus norvegicus, UniProt P19327); experiment: Antagonist activity against rat hippocampal tissue 5-hydroxytryptamine 1A receptor; format: functional, tissue-based, Hippocampus
T2 sequence (P19327 whole entry): T1 sequence (whole entry)

D(2) dopamine receptor = D(2) dopamine receptor (Rattus norvegicus, UniProt P61169); experiment: Inhibitory activity against rat limbic tissue Dopamine receptor D2; format: tissue-based, Limbic system
Sequence of D(2) dopamine receptor (P61169 whole entry): as above
How it was run: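 Rat limbic membranes, handled as in the 5-HT2 assay: 15 min at 37 °C, 50 mM Tris pH 7.6, drug concentration range. 30 nM ketanserin in all tubes to block 5-HT2 sites. Nonspecific binding defined with 10 μM sulpiride. Filtration and counting.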

Row | inhibition [1] [%] | Ki [2] [nM] | inhibition [3] [%] | Ki [4] [nM] | Ki (D(2) dopamine receptor) [nM] | Structure (SMILES)
1 | 4 |  |  |  |  | O=C(OCCN1CCN(C(c2ccc(F)cc2)c2ccc(F)cc2)CC1)C12C[C@H]3C[C@@H](C1)C[C@@H](C2)C3
2 | 9 |  |  |  |  | O=C(N1CCN(c2ncccn2)CC1)C12C[C@H]3C[C@@H](C1)C[C@@H](C2)C3
3 |  | 286 | 27 |  |  | Cl.Cl.O=C(NCCCN1CCN(c2ncccn2)CC1)C12CC3CC(CC1C3)C2
4 |  |  |  | 30 |  | C[C@@]12C[C@@H]3C[C@@H](CC(CC(=O)NCCN4CCN(c5ncccn5)CC4)(C3)C1)C2
5 |  | 262 | 67 | 2.4 |  | Cl.Cl.O=C(NCCN1CCN(c2ncccn2)CC1)C12CC3CC(CC1C3)C2
6 | 36 |  |  |  |  | CC(C)N(CCN1CCN(c2ncccn2)CC1)C(=O)C12C[C@H]3C[C@@H](C1)C[C@@H](C2)C3
7 |  |  |  | 127 |  | CC(C)(CN1CCN(c2ncccn2)CC1)NC(=O)C12C[C@H]3C[C@@H](C1)C[C@@H](C2)C3
8 | 58 |  |  |  |  | C[C@@]12C[C@@H]3C[C@@H](CC(CC(=O)OCCCN4CCN(c5cccc(Cl)c5)CC4)(C3)C1)C2
9 |  | 180 |  | 8.5 | 35 | COc1ccccc1N1CCN(CCCOC(=O)C23C[C@H]4C[C@@H](C2)C[C@@H](C3)C4)CC1.Cl.Cl
10 |  | 1600 |  | 7 | > 10000 | Cl.Cl.O=C(NCCCN1CCN(c2ncccn2)CC1)NC12C[C@H]3C[C@@H](C1)C[C@@H](C2)C3
11 |  | 16.4 |  | 0.89 | 129 | Cl.Cl.O=C(NCCN1CCN(c2cccc(Cl)c2)CC1)C12C[C@H]3C[C@@H](C1)C[C@@H](C2)C3
12 |  | 274 |  | 1 | 24 | COc1ccccc1N1CCN(CCNC(=O)C23C[C@H]4C[C@@H](C2)C[C@@H](C3)C4)CC1.Cl.Cl
13 |  |  |  | 62 | 76 | O=C(N[C@H](COCc1ccccc1)CN1CCN(Cc2ccccc2)CC1)C12C[C@H]3C[C@@H](C1)C[C@@H](C2)C3
14 |  | 4.3 | 31 | 10 |  | Cl.Cl.O=C(NCCCN1CCN(c2cccc(Cl)c2)CC1)C12CC3CC(CC1C3)C2
15 | 72 |  | 33 |  |  | O=C(OCCCN1CCN(c2ncccn2)CC1)C12C[C@H]3C[C@@H](C1)C[C@@H](C2)C3
16 | 21 |  | 1 |  |  | C[C@@H](CN1CCN(c2ncccn2)CC1)NC(=O)C12C[C@H]3C[C@@H](C1)C[C@@H](C2)C3
17 | 0 |  |  |  |  | O=C(NC12C[C@H]3C[C@@H](C1)C[C@@H](C2)C3)N1CCN(c2cccc(Cl)c2)CC1
18 | 56 |  |  |  |  | C[C@@]12C[C@@H]3C[C@@H](CC(CC(=O)OCCCN4CCN(c5cccc(C(F)(F)F)c5)CC4)(C3)C1)C2
19 |  |  | 14 | 37 |  | C[C@H](CN1CCN(Cc2ccccc2)CC1)NC(=O)C12C[C@H]3C[C@@H](C1)C[C@@H](C2)C3

Row | inhibition [1] [%] | Ki [2] [nM] | inhibition [3] [%] | Ki [4] [nM] | Ki (D(2) dopamine receptor) [nM] | Structure (SMILES)
20 |  |  | 100 | 26 |  | COc1ccccc1N1CCN(CCCOC(=O)C23CC4C[C@@H](C[C@H]2C4)C3)CC1
21 | 3 |  |  |  |  | O=C(NC12C[C@H]3C[C@@H](C1)C[C@@H](C2)C3)N1CCN(c2ncccn2)CC1
22 |  |  | 32 | 19 |  | O=C(NCCCN1CCN(c2cccc(Cl)c2)CC1)C12C[C@H]3C[C@@H](C1)C[C@@H](C2)C3
23 |  |  | 95 | 40 |  | COc1ccccc1N1CCN(CCOC(=O)NC23C[C@H]4C[C@@H](C2)C[C@@H](C3)C4)CC1
24 |  | 348 |  | 1 | 176 | COc1ccccc1N1CCN(CCCNC(=O)NC23C[C@H]4C[C@@H](C2)C[C@@H](C3)C4)CC1.Cl.Cl
25 |  |  |  | 96 |  | O=C(NCCN1CCN(c2ccc(Cl)cc2)CC1)C12C[C@H]3C[C@@H](C1)C[C@@H](C2)C3
26 |  |  |  | 0.22 | 21.5 | COc1ccccc1N1CCN(C[C@@H](C)NC(=O)C23C[C@H]4C[C@@H](C2)C[C@@H](C3)C4)CC1
27 |  |  |  | 60 |  | CN(CCN1CCN(c2ncccn2)CC1)C(=O)C12C[C@H]3C[C@@H](C1)C[C@@H](C2)C3
28 |  | 2.3 | 94 | 0.7 |  | Cl.Cl.O=C(NCCN1CCN(c2cccc(Cl)c2)CC1)C12CC3CC(CC1C3)C2
29 | 72 |  | 39 |  |  | C[C@@]12C[C@@H]3C[C@@H](CC(CC(=O)OCCN4CCN(c5ncccn5)CC4)(C3)C1)C2
30 |  | 712 |  | 2.5 | 13.5 | COc1ccccc1N1CCN(CCOC(=O)C23C[C@H]4C[C@@H](C2)C[C@@H](C3)C4)CC1.Cl.Cl
31 | 0 |  |  |  |  | CC(C)(CN1CCN(Cc2ccccc2)CC1)NC(=O)C12C[C@H]3C[C@@H](C1)C[C@@H](C2)C3
32 |  | 1890 |  | 0.7 | 3390 | Cl.Cl.O=C(N[C@@H](Cc1ccccc1)CN1CCN(Cc2ccccc2)CC1)C12C[C@H]3C[C@@H](C1)C[C@@H](C2)C3
33 |  | 47 | 14 | 131 |  | Cl.Cl.Cl.O=C(CCN1CCN(c2ncccn2)CC1)NC12C[C@H]3C[C@@H](C1)C[C@@H](C2)C3
34 |  |  | 8 | 46 |  | O=C(NCCN1CCN(Cc2ccccc2)CC1)C12C[C@H]3C[C@@H](C1)C[C@@H](C2)C3
35 |  |  | 36 | 76 |  | O=C(NC12C[C@H]3C[C@@H](C1)C[C@@H](C2)C3)OCCN1CCN(c2cccc(Cl)c2)CC1
36 | 75 |  | 54 |  |  | O=C(OCCCN1CCN(c2cccc(C(F)(F)F)c2)CC1)C12C[C@H]3C[C@@H](C1)C[C@@H](C2)C3
37 | 81 |  |  |  |  | C[C@@]12C[C@@H]3C[C@@H](CC(CC(=O)NCCCN4CCN(c5cccc(Cl)c5)CC4)(C3)C1)C2
38 |  |  | 40 | 38 |  | C[C@@]12C[C@@H]3C[C@@H](CC(CC(=O)NCCN4CCN(c5cccc(Cl)c5)CC4)(C3)C1)C2

Row | inhibition [1] [%] | Ki [2] [nM] | inhibition [3] [%] | Ki [4] [nM] | Ki (D(2) dopamine receptor) [nM] | Structure (SMILES)
39 |  | 395 |  | 0.43 | 20 | O=C(N[C@H](Cc1ccccc1)CN1CCN(c2ncccn2)CC1)C12C[C@H]3C[C@@H](C1)C[C@@H](C2)C3
40 |  | 1360 |  | 1 | 1690 | O=C(N[C@@H](Cc1ccccc1)CN1CCN(c2ncccn2)CC1)C12C[C@H]3C[C@@H](C1)C[C@@H](C2)C3
41 | 86 |  | 97 |  |  | COc1ccccc1N1CCN(CCOC(=O)CC23C[C@H]4C[C@@H](C2)C[C@](C)(C4)C3)CC1
42 |  | 2180 |  | 8.5 | 708 | Cl.Cl.O=C(OCCN1CCN(c2ncccn2)CC1)C12C[C@H]3C[C@@H](C1)C[C@@H](C2)C3
43 |  | 89 | 56 | 61 |  | O=C(NCCN1CCN(c2cccc(Cl)c2)CC1)NC12C[C@H]3C[C@@H](C1)C[C@@H](C2)C3
44 | 9 |  |  |  |  | O=C(NCCN1CCN(C(c2ccc(Cl)cc2)c2ccc(Cl)cc2)CC1)NC12C[C@H]3C[C@@H](C1)C[C@@H](C2)C3
45 | 83 |  | 73 |  |  | O=C(NCCN1CCN(c2cccc(C(F)(F)F)c2)CC1)C12CC3CC(CC1C3)C2
46 |  | 277 | 38 | 45 |  | Cl.Cl.O=C(NCCCN1CCN(c2cccc(Cl)c2)CC1)NC12C[C@H]3C[C@@H](C1)C[C@@H](C2)C3
47 |  | 71 | 72 | 77 |  | O=C(NCCN1CCN(c2ncccn2)CC1)NC12C[C@H]3C[C@@H](C1)C[C@@H](C2)C3
48 |  |  | 47 |  |  | O=C(OCCN1CCN(c2ncccn2)CC1)C12CC3CC(CC1C3)C2
49 | 63 |  |  |  |  | O=C(OCCCN1CCN(Cc2ccccc2)CC1)C12C[C@H]3C[C@@H](C1)C[C@@H](C2)C3
50 | 68 |  | 20 |  |  | C[C@@]12C[C@@H]3C[C@@H](CC(CC(=O)NCCCN4CCN(c5ncccn5)CC4)(C3)C1)C2
51 | 35 |  | 29 |  |  | C[C@@]12C[C@@H]3C[C@@H](CC(CC(=O)OCCN4CCN(c5cccc(C(F)(F)F)c5)CC4)(C3)C1)C2
52 |  | 21 | 6 | 89 |  | Cl.Cl.O=C(NCCCN1CCN(c2ncccn2)CC1)C12C[C@H]3C[C@@H](C1)C[C@@H](C2)C3
53 | 34 |  | 19 |  |  | C[C@@]12C[C@@H]3C[C@@H](CC(CC(=O)OCCN4CCN(c5cccc(Cl)c5)CC4)(C3)C1)C2
54 |  |  | 95 | 17 |  | COc1ccccc1N1CCN(CCCOC(=O)CC23C[C@H]4C[C@@H](C2)C[C@](C)(C4)C3)CC1
55 | 80 |  | 67 |  |  | O=C(OCCCN1CCN(c2cccc(Cl)c2)CC1)C12C[C@H]3C[C@@H](C1)C[C@@H](C2)C3
56 |  |  | 100 | 4.8 |  | COc1ccccc1N1CCN(CCOC(=O)C23CC4C[C@@H](C[C@H]2C4)C3)CC1
